Experimental data reported in ChEMBL document CHEMBL1144450 (J Med Chem, 2005).

What was measured:
Rattus norvegicus = test: In vivo antiinflammatory activity after 3 hr of oral administration was determined using rat carrageenan induced paw edema model; type: functional; conditions: read-out: ID50 (the source's name)
Method in brief: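 Carrageenan-induced foot paw edema in rats, with the test compound and reference drugs given orally. Activity is expressed as ID50 in mg/kg.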

[1] = Percentage of nitric oxide released upon incubation in the presence of pig liver esterase in phosphate buffer solution at pH 7.4, 37 degree C for 1.5 h; type: functional
Method in brief: (§1)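 Pig liver esterase was added at 2 equiv (1 mol compound : 2 mol esterase) in PBS at pH 7.4, 37 °C, 1.5 h. Nitrite from NO was measured by the Griess reaction. Release is given as percent of a theoretical 2 mol NO per mol compound, SEM, n = 3.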

[2] = Percentage of nitric oxide released upon incubation in the presence of guinea pig serum in PBS pH 7.4, 37 degree C for 1.5 h; type: functional; parameters: concentration or dose not given beside the values
Method in brief: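 Test compound (2.0 × 10-4 mmol) was incubated with 260 µL guinea pig serum in PBS at pH 7.4, 37 °C, for 1.5 h. Nitrite was determined by the Griess reaction. Release is given as percent of a theoretical maximum of 2 mol NO per mol compound, SEM, n = 3.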

[3] = target: T1, Prostaglandin G/H synthase 1 (Ovis aries, UniProt P05979); test: In vitro inhibitory concentration against COX-1 enzyme
T1 sequence (P05979 whole entry): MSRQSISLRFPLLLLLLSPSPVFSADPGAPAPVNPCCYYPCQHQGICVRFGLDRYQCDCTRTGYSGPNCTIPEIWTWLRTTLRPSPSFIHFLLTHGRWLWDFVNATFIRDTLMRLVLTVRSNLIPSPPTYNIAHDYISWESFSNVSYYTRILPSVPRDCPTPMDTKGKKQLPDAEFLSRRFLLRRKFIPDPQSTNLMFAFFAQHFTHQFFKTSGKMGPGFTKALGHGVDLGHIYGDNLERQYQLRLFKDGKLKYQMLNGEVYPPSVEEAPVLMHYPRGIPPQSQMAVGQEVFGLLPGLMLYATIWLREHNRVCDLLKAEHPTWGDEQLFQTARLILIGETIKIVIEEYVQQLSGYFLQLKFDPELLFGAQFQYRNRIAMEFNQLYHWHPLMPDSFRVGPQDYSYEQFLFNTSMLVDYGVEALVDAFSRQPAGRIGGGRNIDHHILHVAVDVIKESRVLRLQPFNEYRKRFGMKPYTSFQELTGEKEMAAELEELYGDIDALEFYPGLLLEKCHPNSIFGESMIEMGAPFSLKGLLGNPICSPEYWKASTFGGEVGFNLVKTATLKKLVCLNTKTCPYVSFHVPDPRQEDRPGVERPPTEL

[4] = Percentage of nitric oxide released by the compound when incubated in phosphate buffer solution at pH 7.4, 37 degree C for 1.5 h; type: functional
Method in brief: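 The compound was incubated in PBS at pH 7.4 and 37 °C for 1.5 h. Nitric oxide was quantified as nitrite by the Griess reaction. Release is expressed as percent of a theoretical maximum of 2 mol NO per mol compound, SEM, n = 3.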

[5] = Percentage of nitric oxide released by the compound when incubated in the presence of pig liver esterase in phosphate buffer solution at pH 7.4, 37 degree C for 1.5 h; type: functional; method in brief: as §1

Compound | IC50 [3] [µM] | ED50 (Rattus norvegicus) [mg/kg] | Activity [1] [%] | Activity [2] [%] | Activity [4] [%] | Activity [5] [%]
COc1ccc2c(c1)c(CC(=O)O)c(C)n2C(=O)c1ccc(Cl)cc1 [INDOMETHACIN] |  | 4.2 |  |  |  | 
CC(C)Cc1ccc(C(C)C(=O)O)cc1 (centres undefined) [IBUPROFEN] |  | 67.4 |  |  |  | 
CC(C)Cc1ccc(C(C)C(=O)OCO/N=[N+](\[O-])N2CCCC2)cc1 (centres undefined) | > 100 | 66.8 | 16.3 | 89.2 | 14.9 | 
CC(=O)Oc1ccccc1C(=O)OCO/N=[N+](\[O-])N(C)C | > 100 | 151 | 19.1 | 81.6 | 15.4 | 
[O-]/[N+](=N\O)N1CCCC1 |  |  |  |  | 94 | 
CN(C)/[N+]([O-])=N/O |  |  |  |  | 95.2 | 

Continued, in another order:

IC50 [3] [µM] | Compound | ED50 (Rattus norvegicus) [mg/kg] | Activity [1] [%] | Activity [2] [%] | Activity [4] [%] | Activity [5] [%]
> 100 | CC(=O)Oc1ccccc1C(=O)OCO/N=[N+](\[O-])N1CCCC1 | 182 |  | 88.9 | 14.8 | 18.5
> 100 | COc1ccc2c(c1)c(CC(=O)OCO/N=[N+](\[O-])N1CCCC1)c(C)n2C(=O)c1ccc(Cl)cc1 | 10.7 | 16.3 | 89.1 | 15.1 | 
> 100 | COc1ccc2c(c1)c(CC(=O)OCO/N=[N+](\[O-])N(C)C)c(C)n2C(=O)c1ccc(Cl)cc1 | 5.9 | 16.9 | 86.3 | 14.3 | 
> 100 | CC(C)Cc1ccc(C(C)C(=O)OCO/N=[N+](\[O-])N(C)C)cc1 (centres undefined) | 62.3 | 17.3 | 93.6 | 16.1 | 
